“Also recorded” adds a separate entry of the source. Marks after values point to notes of the source that are not given here.
Legend:
[1] = test system: human colorectal tumor xeno-grafts; details: human colorectal tumor xeno-grafts in nude rodents; cited from earlier work
[2] = test system: patients with advanced solid malignancies; experiment: Phase 1 dose-escalation study: safety, treatment-emergent adverse events; format: in vivo; details: for Abdominal distension (related TEAE) / Anemia (related TEAE) / Anorexia (related TEAE) / At least 1 related TEAE / Chest discomfort (related TEAE) / Constipation (related TEAE) / Cough (related TEAE) / Dyspepsia (related TEAE) / Dyspnea (related TEAE) / Edema (related TEAE) / Face edema (related TEAE) / Fatigue (related TEAE) / Fluid retention (related TEAE) / Increased appetite (related TEAE) / Insomnia (related TEAE) / Muscle spasms (related TEAE) / Myalgia (related TEAE) / Nausea (related TEAE) / Peripheral edema (related TEAE) / Pleural effusion (related TEAE) / Rash (related TEAE) / Vomiting (related TEAE) / Weight increase (related TEAE): N = 31 patients
adiponectin = experiment: Plasma adiponectin; format: in vivo, human
Outline: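 Blood was drawn at baseline (before cycle 1) and every 3 weeks thereafter from patients with advanced solid malignancies given oral drug twice daily at 0.10–1.15 mg in 21-day cycles. Plasma adiponectin was quantified by solid-phase quantitative sandwich enzyme immunoassay. A population pharmacokinetic/adiponectin model using data from every patient defined the dose–response relation and predicted the increase relative to pretreatment.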

PPAR response element = details: cited from earlier work
cancer cell growth = details: inhibition of cancer cell growth; cited from earlier work
[3] = Grade 3 (dose-limiting toxicity)
[4] = Patient 20, 0.75 mg twice daily, by cycle 3, day 1, CTCAE grade 4
[5] = PPAR response element activation

Cc1cc(Oc2ccc3nc(COc4ccc(CC5SC(=O)NC5=O)cc4)n(C)c3c2)cc(C)c1N (stereo not drawn) [Efatutazone]
Growth of tumor xenografts [1]: inhibits | Dose-limiting toxicities ([2]; 0.10-, 0.25-, and 1.15-mg cohorts, not dose dependent): Three episodes of dose-limiting toxicities; also recorded: Three DLTs related to fluid retention | Patients with at least 1 treatment-related AE ([2]; 31 patients): 100% | Grade ≥4 edema ([2]; 31 treated patients): No patient | Abdominal distension (related TEAE) ([2]; Grade 1): 1 (3.2) No. (%) | Anemia (related TEAE) ([2]; Grade 1): 5 (16.1) No. (%) | Anorexia (related TEAE) ([2]; Grade 1): 3 (9.7) No. (%) | At least 1 related TEAE ([2]; Grade 1): 13 (41.9) No. (%) | Chest discomfort (related TEAE) ([2]; Grade 1): 1 (3.2) No. (%) | Constipation (related TEAE) ([2]; Grade 1): 2 (6.5) No. (%) | Cough (related TEAE) ([2]; Grade 1): 3 (9.7) No. (%) | Dyspepsia (related TEAE) ([2]; Grade 1): 2 (6.5) No. (%) | Dyspnea (related TEAE) ([2]; Grade 1): 4 (12.9) No. (%) | Edema (related TEAE) ([2]; Grade 1): 1 (3.2) No. (%) | Face edema (related TEAE) ([2]; Grade 1): 2 (6.5) No. (%) | Fatigue (related TEAE) ([2]; Grade 1): 10 (32.3) No. (%) | Fluid retention (related TEAE) ([2]; Grade 1): 2 (6.5) No. (%) | Increased appetite (related TEAE) ([2]; Grade 1): 3 (9.7) No. (%) | Insomnia (related TEAE) ([2]; Grade 1): 1 (3.2) No. (%) | Muscle spasms (related TEAE) ([2]; Grade 1): 1 (3.2) No. (%) | Myalgia (related TEAE) ([2]; Grade 1): 2 (6.5) No. (%) | Nausea (related TEAE) ([2]; Grade 1): 5 (16.1) No. (%) | Peripheral edema (related TEAE) ([2]; Grade 1): 8 (25.8) No. (%) | Pleural effusion (related TEAE) ([2]; Grade 1): 1 (3.2) No. (%) | Rash (related TEAE) ([2]; Grade 1): 2 (6.5) No. (%) | Vomiting (related TEAE) ([2]; Grade 1): 2 (6.5) No. (%) | Weight increase (related TEAE) ([2]; Grade 1): 17 (54.8) No. (%) | Abdominal distension (related TEAE) ([2]; Grade 2): 1 (3.2) No. (%) | Anemia (related TEAE) ([2]; Grade 2): 3 (9.7) No. (%) | Anorexia (related TEAE) ([2]; Grade 2): 0 No. (%) | At least 1 related TEAE ([2]; Grade 2): 11 (35.5) No. (%) | Chest discomfort (related TEAE) ([2]; Grade 2): 0 No. (%) | Constipation (related TEAE) ([2]; Grade 2): 0 No. (%) | Cough (related TEAE) ([2]; Grade 2): 1 (3.2) No. (%) | Dyspepsia (related TEAE) ([2]; Grade 2): 0 No. (%) | Dyspnea (related TEAE) ([2]; Grade 2): 0 No. (%) | Edema (related TEAE) ([2]; Grade 2): 0 No. (%) | Face edema (related TEAE) ([2]; Grade 2): 0 No. (%) | Fatigue (related TEAE) ([2]; Grade 2): 2 (6.5) No. (%) | Fluid retention (related TEAE) ([2]; Grade 2): 1 (3.2) No. (%) | Increased appetite (related TEAE) ([2]; Grade 2): 0 No. (%) | Insomnia (related TEAE) ([2]; Grade 2): 1 (3.2) No. (%) | Muscle spasms (related TEAE) ([2]; Grade 2): 1 (3.2) No. (%) | Myalgia (related TEAE) ([2]; Grade 2): 0 No. (%) | Nausea (related TEAE) ([2]; Grade 2): 1 (3.2) No. (%) | Peripheral edema (related TEAE) ([2]; Grade 2): 7 (22.6) No. (%) | Pleural effusion (related TEAE) ([2]; Grade 2): 1 (3.2) No. (%) | Rash (related TEAE) ([2]; Grade 2): 0 No. (%) | Vomiting (related TEAE) ([2]; Grade 2): 1 (3.2) No. (%) | Weight increase (related TEAE) ([2]; Grade 2): 0 No. (%) | Edema (related TEAE) [2, 3]: 2 (6.5) ^b No. (%) | Pleural effusion (related TEAE) [2, 3]: 1 (3.2) ^b No. (%) | Abdominal distension (related TEAE) ([2]; Grade 3): 0 No. (%) | Anemia (related TEAE) ([2]; Grade 3): 4 (12.9) No. (%) | Anorexia (related TEAE) ([2]; Grade 3): 0 No. (%) | At least 1 related TEAE ([2]; Grade 3): 6 (19.4) No. (%) | Chest discomfort (related TEAE) ([2]; Grade 3): 1 (3.2) No. (%) | Constipation (related TEAE) ([2]; Grade 3): 0 No. (%) | Cough (related TEAE) ([2]; Grade 3): 0 No. (%) | Dyspepsia (related TEAE) ([2]; Grade 3): 0 No. (%) | Dyspnea (related TEAE) ([2]; Grade 3): 1 (3.2) No. (%) | Face edema (related TEAE) ([2]; Grade 3): 0 No. (%) | Fatigue (related TEAE) ([2]; Grade 3): 2 (6.5) No. (%) | Fluid retention (related TEAE) ([2]; Grade 3): 0 No. (%) | Increased appetite (related TEAE) ([2]; Grade 3): 0 No. (%) | Insomnia (related TEAE) ([2]; Grade 3): 0 No. (%) | Muscle spasms (related TEAE) ([2]; Grade 3): 0 No. (%) | Myalgia (related TEAE) ([2]; Grade 3): 0 No. (%) | Nausea (related TEAE) ([2]; Grade 3): 0 No. (%) | Peripheral edema (related TEAE) ([2]; Grade 3): 1 (3.2) No. (%) | Rash (related TEAE) ([2]; Grade 3): 0 No. (%) | Vomiting (related TEAE) ([2]; Grade 3): 0 No. (%) | Weight increase (related TEAE) ([2]; Grade 3): 0 No. (%) | Abdominal distension (related TEAE) ([2]; Grade 4): 0 No. (%) | Anemia (related TEAE) ([2]; Grade 4): 0 No. (%) | Anorexia (related TEAE) ([2]; Grade 4): 0 No. (%) | At least 1 related TEAE ([2]; Grade 4): 1 (3.2) ^a No. (%) | Chest discomfort (related TEAE) ([2]; Grade 4): 0 No. (%) | Constipation (related TEAE) ([2]; Grade 4): 0 No. (%) | Cough (related TEAE) ([2]; Grade 4): 0 No. (%) | Dyspepsia (related TEAE) ([2]; Grade 4): 0 No. (%) | Dyspnea (related TEAE) ([2]; Grade 4): 0 No. (%) | Edema (related TEAE) ([2]; Grade 4): 0 No. (%) | Face edema (related TEAE) ([2]; Grade 4): 0 No. (%) | Fatigue (related TEAE) ([2]; Grade 4): 0 No. (%) | Fluid retention (related TEAE) ([2]; Grade 4): 0 No. (%) | Increased appetite (related TEAE) ([2]; Grade 4): 0 No. (%) | Insomnia (related TEAE) ([2]; Grade 4): 0 No. (%) | Muscle spasms (related TEAE) ([2]; Grade 4): 0 No. (%) | Myalgia (related TEAE) ([2]; Grade 4): 0 No. (%) | Nausea (related TEAE) ([2]; Grade 4): 0 No. (%) | Peripheral edema (related TEAE) ([2]; Grade 4): 0 No. (%) | Pleural effusion (related TEAE) ([2]; Grade 4): 0 No. (%) | Rash (related TEAE) ([2]; Grade 4): 0 No. (%) | Vomiting (related TEAE) ([2]; Grade 4): 0 No. (%) | Weight increase (related TEAE) ([2]; Grade 4): 0 No. (%) | Abdominal distension (related TEAE) ([2]; Overall): 2 (6.5) No. (%) | Anemia (related TEAE) ([2]; Overall): 12 (38.7) No. (%) | Anorexia (related TEAE) ([2]; Overall): 3 (9.7) No. (%) | At least 1 related TEAE ([2]; Overall): 31 (100) No. (%) | Chest discomfort (related TEAE) ([2]; Overall): 2 (6.5) No. (%) | Constipation (related TEAE) ([2]; Overall): 2 (6.5) No. (%) | Cough (related TEAE) ([2]; Overall): 4 (12.9) No. (%) | Dyspepsia (related TEAE) ([2]; Overall): 2 (6.5) No. (%) | Dyspnea (related TEAE) ([2]; Overall): 5 (16.1) No. (%) | Edema (related TEAE) ([2]; Overall): 3 (9.7) No. (%) | Face edema (related TEAE) ([2]; Overall): 2 (6.5) No. (%) | Fatigue (related TEAE) ([2]; Overall): 14 (45.2) No. (%) | Fluid retention (related TEAE) ([2]; Overall): 3 (9.7) No. (%) | Increased appetite (related TEAE) ([2]; Overall): 3 (9.7) No. (%) | Insomnia (related TEAE) ([2]; Overall): 2 (6.5) No. (%) | Muscle spasms (related TEAE) ([2]; Overall): 2 (6.5) No. (%) | Myalgia (related TEAE) ([2]; Overall): 2 (6.5) No. (%) | Nausea (related TEAE) ([2]; Overall): 6 (19.4) No. (%) | Peripheral edema (related TEAE) ([2]; Overall): 16 (51.6) No. (%) | Pleural effusion (related TEAE) ([2]; Overall): 3 (9.7) No. (%) | Rash (related TEAE) ([2]; Overall): 2 (6.5) No. (%) | Vomiting (related TEAE) ([2]; Overall): 3 (9.7) No. (%) | Weight increase (related TEAE) ([2]; Overall): 17 (54.8) No. (%) | Serum cholesterol, peak [2, 4]: 515 mg/dL | Serum triglycerides, peak [2, 4]: 4525 mg/dL | Cardiac dysfunction (serial electrocardiograms and echocardiograms) ([2]; all dose levels): did not reveal any evidence of cardiac dysfunction; also recorded: no measurable cardiotoxicity | Patients with anemia (treatment-related AE) ([2]; all dose levels): 38.7% | Patients with fatigue (treatment-related AE) ([2]; all dose levels): 45.2% | Patients with peripheral edema ([2]; all dose levels): 51.6% | Patients with weight increase (treatment-related AE) ([2]; all dose levels): 54.8% | Maximum tolerated dose (MTD) ([2]; doses 0.10 to 1.15 mg PO twice daily): not reached | Patients with grade 4 TEAEs ([2]; regardless of attribution (bronchospasm; hypercholesterolemia and hypertriglyceridemia)): Two patients | Change in adiponectin levels (adiponectin; after 4 weeks of treatment at all dose levels): increased | Predicted increase in adiponectin expression levels relative to pretreatment (adiponectin; at optimal dose, population-based pharmacokinetic/adiponectin modeling): > 90% | Potency relative to rosiglitazone (PPAR response element; [5]): at least 50 × | Potency relative to troglitazone (PPAR response element; [5]): ≥ 500 × | PPAR subtype selectivity of transcription activation (PPAR response element; background statement, no reference given): selectively activates PPARγ-mediated transcription with little effect on other PPAR subtypes | Potency relative to rosiglitazone (cancer cell growth): at least 50 × | Potency relative to troglitazone (cancer cell growth): ≥ 500 ×
